ChEMBL document CHEMBL2417493, “Novel cycloalkylthiophene-imine derivatives bearing benzothiazole scaffold: synthesis, characterization and antiviral activity evaluation” (Bioorg Med Chem Lett, 2013)
In brackets after ≈: the same amount, converted by molar mass. Activity calls are given as the source filed them. No cut-off for these calls is given here.

What was measured:
[1] = Cytotoxicity against human HeLa cells after 72 hrs by MTT assay; assay type: cell-based
In short: (§1)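 MTT assay on RD (rhabdomyosarcoma), HepG2 and HeLa cell lines. CC50 is the concentration that cut cell viability by 50% relative to 0.1% DMSO-treated mock-control cells. Values are mean and SD of three independent experiments.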

Coxsackievirus B5 [2] = assay: Antiviral activity against Coxsackievirus B5 infected in human HepG2 cells assessed as inhibition of virus-induced cytopathogenicity at 32 ug/ml after 48 hrs by crystal violet staining method; assay type: functional; settings: Enterovirus B, HepG2, 48 h
In short: (§2)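 Single-concentration screen with these pairings: RD/EV71, HepG2/CVB5, HeLa/ADV7, MDCK/H1N1. Cells were infected and kept 48 h in the presence of compound at one fixed concentration; some EV71 tests used the lower level. Inhibition of virus proliferation was read by crystal violet staining.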

Influenza A virus [3] = assay: Antiviral activity against influenza A virus H1N1 infected in dog MDCK cells assessed as inhibition of virus-induced cytopathogenicity at 32 ug/ml after 48 hrs by crystal violet staining method; assay type: functional, organism-based; in short: as §2
Enterovirus [4] = assay: Antiviral activity against Enterovirus 71 infected in human rhabdomyosarcoma cells assessed as inhibition of virus-induced cytopathogenicity after 48 hrs by crystal violet staining method; assay type: functional, organism-based
In short: (§3)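 Virus–cell pairings were EV71 in RD, CVB5 in HepG2, ADV7 in HeLa and influenza A H1N1 in MDCK. Compounds were added […], and total infectivity was read by crystal violet staining. EC50 is the concentration reducing viral replication by 50%. Values are mean SD of three independent experiments.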

unidentified adenovirus [5] = assay: Antiviral activity against Adenovirus type 7 infected in human HeLa cells assessed as inhibition of virus-induced cytopathogenicity after 48 hrs by crystal violet staining method; assay type: functional, organism-based; in short: as §3
Influenza A virus [6] = assay: Antiviral activity against influenza A virus H1N1 infected in dog MDCK cells assessed as inhibition of virus-induced cytopathogenicity after 48 hrs by crystal violet staining method; assay type: functional, organism-based; in short: as §3
[7] = Cytotoxicity against human rhabdomyosarcoma cells after 72 hrs by MTT assay; assay type: cell-based, Rhabdomyosarcoma cell; in short: as §1
[8] = Selectivity index, ratio of CC50 for human HeLa cells to EC50 for Adenovirus type 7 infected in human HeLa cells; assay type: toxicity, cell-based; settings: read-out: Ratio CC50/EC50
In short: (§4)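 Antiviral pairings were EV71 in RD cells, CVB5 in HepG2 cells and ADV7 in HeLa cells. Compounds were added […], and total infectivity was read by crystal violet staining. EC50 is the concentration that cut viral replication by 50%. CC50 came from MTT relative to 0.1% DMSO mock control. SI = CC50/EC50. Data are from three independent experiments.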

[9] = Cytotoxicity against human HepG2 cells after 72 hrs by MTT assay; assay type: cell-based; in short: as §1
[10] = Selectivity index, ratio of CC50 for human rhabdomyosarcoma cells to EC50 for Enterovirus 71 infected in human rhabdomyosarcoma cells; assay type: toxicity; settings: read-out: Ratio CC50/EC50; in short: as §4
unidentified adenovirus [11] = assay: Antiviral activity against Adenovirus type 7 infected in human HeLa cells assessed as inhibition of virus-induced cytopathogenicity at 32 ug/ml after 48 hrs by crystal violet staining method; assay type: functional; settings: type 7, HeLa; in short: as §2
[12] = Selectivity index, ratio of CC50 for human HepG2 cells to EC50 for Coxsackievirus B5 infected in human HepG2 cells; assay type: toxicity, cell-based; settings: read-out: Ratio CC50/EC50; in short: as §4
Coxsackievirus B5 [13] = assay: Antiviral activity against Coxsackievirus B5 infected in human HepG2 cells assessed as inhibition of virus-induced cytopathogenicity after 48 hrs by crystal violet staining method; assay type: functional, organism-based; in short: as §3
Enterovirus [14] = assay: Antiviral activity against Enterovirus 71 infected in human rhabdomyosarcoma cells assessed as inhibition of virus-induced cytopathogenicity at 16 ug/ml after 48 hrs by crystal violet staining method; assay type: functional; settings: Enterovirus, 71, 48 h; in short: as §2

Question: Which CC50 at 72 h [1] does the source give for Oc1ccccc1/C=N/c1sc2c(c1-c1nc3ccccc3s1)CCCC2 here?
Answer: 122 µg/mL (≈ 312 µM)

Question: What about the inhibition at 32 µg/mL (Coxsackievirus B5 [2]) of the same compound?
Answer: 60%

Question: And the inhibition (Influenza A virus [3])?
Answer: Active

Question: And the inhibition (Enterovirus [4])?
Answer: Dose-dependent effect

Question: And the EC50 (Enterovirus [4]; Enterovirus, 71, 48 h)?
Answer: 2 µg/mL (≈ 5.12 µM)

Question: What about the inhibition (unidentified adenovirus [5]) of the same compound?
Answer: Dose-dependent effect

Question: What about the EC50 (unidentified adenovirus [5]; unidentified adenovirus, type 7, HeLa, 48 h) of the same compound?
Answer: 10.8 µg/mL (≈ 27.7 µM)

Question: What about the “inhibition (INH)” value (Influenza A virus [6]) of the same compound?
Answer: <50%

Question: And the CC50 at 72 h [7]?
Answer: 42.4 µg/mL (≈ 108 µM)

Question: And the selectivity ratio [8]?
Answer: 11.1

Question: And the CC50 at 72 h [9]?
Answer: 114 µg/mL (≈ 292 µM)

Question: What about the selectivity ratio [10] of the same compound?
Answer: 20.3

Question: And the inhibition at 32 µg/mL (unidentified adenovirus [11])?
Answer: 60%

Question: And the selectivity ratio [12]?
Answer: 20.8

Question: What about the inhibition (Coxsackievirus B5 [13]) of the same compound?
Answer: Dose-dependent effect

Question: What about the EC50 (Coxsackievirus B5 [13]; Enterovirus B, HepG2, 48 h) of the same compound?
Answer: 5.4 µg/mL (≈ 13.8 µM)

Question: What about the inhibition at 16 µg/mL (Enterovirus [14]) of the same compound?
Answer: 60%
